pIC50: −log10 of the molar value. The source made the active and inactive calls. The calls are words filed in the database; no cut-off is given here.
Tests used:
Glutamate NMDA receptor [1] = assay: Antagonist activity at NMDA receptor in rat cerebellar granule neurons assessed as inhibition of NMDA-induced increase in intracellular calcium level by fluorometric assay; type: functional, cell-based
How it was run: (§1)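 Primary cerebellar granule neuron cultures on poly-L-lysine-coated glass coverslips, used after 7–14 days in vitro. Cells loaded with 6 µM Fura-2 AM for 45 min, then read fluorometrically in Locke-Hepes buffer at 37 °C under mild agitation. Cumulative increasing compound concentrations added after glutamate (100 µM, with 10 µM glycine) or NMDA challenge. Inhibition percentages fitted by variable-slope non-linear regression. At least three experiments on three culture batches.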

Trypanosoma brucei [2] = assay: Trypanocidal activity against Trypanosoma brucei 427 bloodstream form assessed as decrease in cell density after 48 hrs by hemocytometry; type: functional, organism-based; conditions: Trypanosoma brucei, 427, 48 h
How it was run: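 Bloodstream-form T. brucei strain 427 kept at 37 °C in modified Iscove's medium, pH 7.4. Parasites grown 48 h across a range of drug concentrations, starting at 0.5 × 10⁴ cells/mL. Densities counted by hemocytometer and expressed as percent of control growth to derive IC50 and IC90. Performed in triplicate.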

Mus musculus [3] = species: Mus musculus; assay: Inhibition of MAO in mouse cortex at 10 uM by tube luminometry
How it was run: (§2)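 MAO-Glo luminescent assay of non-specific MAO activity. Enzyme source was a crude mitochondrial preparation from NIH Swiss mouse cortex. Compounds tested at 10 and 50 µM.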

Glutamate NMDA receptor [4] = assay: Antagonist activity at NMDA receptor in rat cerebellar granule neurons assessed as inhibition of glutamate-induced increase in intracellular calcium level by fluorometric assay; type: functional, cell-based; how it was run: as §1
Trypanosoma brucei [5] = assay: Ratio of compound to amantadine activity against Trypanosoma brucei 427 bloodstream form; type: functional
Mus musculus [6] = species: Mus musculus; assay: Inhibition of MAO in mouse cortex at 50 uM by tube luminometry; how it was run: as §2
Trypanosoma brucei [7] = assay: Trypanocidal activity against Trypanosoma brucei 427 bloodstream form assessed as decrease in cell density at 5 ug/mL after 48 hrs by hemocytometry; type: functional, organism-based

SMILES | pIC50 (Glutamate NMDA receptor [1]) | pIC50 (Trypanosoma brucei [2]) | IC90 (Trypanosoma brucei [2]) [µM] | inhibition (Mus musculus [3]) | pIC50 (Glutamate NMDA receptor [4]) | Ratio (Trypanosoma brucei [5]) | inhibition (Mus musculus [6]) | Activity (Trypanosoma brucei [7])
C#CCN(CC#C)C12CC3CC(CC)(CC(C1)c1ccccc13)O2 | < 3.70 | 4.83 | 24.1 | inactive | < 3.30 | >=10 | inactive | –
c1ccc(CCNC23CC4CC(CC(C2)c2ccccc24)O3)cc1 | < 3.70 | – | – | – | < 3.30 | – | – | inactive
CCN(CC)C12CC3CC(CC(C1)c1ccccc13)O2 | 4.85 | – | – | – | 4.02 | – | – | –
c1ccc2c(c1)C1CC3CC2CC(N2CCCCC2)(C1)O3 | 4.52 | – | – | – | 3.77 | – | – | –
NC(=O)CNC12CC3CC(CC(C1)c1ccccc13)O2 | < 3.70 | – | – | inactive | < 3.30 | – | inactive | inactive
C#CCN(CC#C)C12CC3CC(CC(C1)c1ccccc13)O2 | < 3.70 | – | – | inactive | < 3.30 | – | inactive | inactive
C#CCNC12CC3CC(CC)(CC(C1)c1ccccc13)O2 | < 3.70 | 4.82 | 25.6 | inactive | < 3.30 | >=10 | inactive | –
C#CCN(C)[C@H](C)Cc1ccccc1 | – | – | – | 85.5% | – | – | – | –
C#CCNC12CC3CC(CC(C1)c1ccccc13)O2 | 4.47 | – | – | inactive | 3.94 | – | inactive | inactive
CN(Cc1ccccc1)C12CC3CC(CC(C1)c1ccccc13)O2 | < 3.70 | – | – | – | < 3.30 | – | – | inactive
CCC12CC3CC(N)(CC(C1)c1ccccc13)O2 | < 3.70 | – | – | – | < 3.30 | – | – | inactive
CN(C)C12CC3CC(CC(C1)c1ccccc13)O2 | 5.42 | – | – | – | 4.41 | – | – | inactive
NC12CC3CC(CC(C1)c1ccccc13)O2 | 4.46 | – | – | – | 3.39 | – | – | inactive
CN(C)C12CC3CC(C)(CC(C1)c1ccccc13)O2 | 5.41 | – | – | – | 5.11 | – | – | inactive
c1ccc(CN(Cc2ccccc2)C23CC4CC(CC(C2)c2ccccc24)O3)cc1 | < 3.70 | – | – | – | < 3.30 | – | – | inactive
CNC12CC3CC(CC(C1)c1ccccc13)O2 | 5.22 | – | – | – | 4.55 | – | – | inactive
CCN(CC)C12CC3CC(C)(CC(C1)c1ccccc13)O2 | 5.11 | – | – | – | 4.66 | – | – | inactive
CC12CC3CC(N)(CC(C1)c1ccccc13)O2 | 4.01 | – | – | – | 3.78 | – | – | inactive
CCC12CC3CC(NCc4ccccc4)(CC(C1)c1ccccc13)O2 | < 3.70 | 4.86 | 19.9 | – | < 3.30 | >=10 | – | –
CC(N)C12CC3CC(CC(C3)C1)C2 (stereo not given) [RIMANTADINE] | – | – | 14 | – | – | – | – | –
CC12CC3CC(C)(C1)CC(N)(C3)C2 [MEMANTINE] | – | 4.86 | 21.4 | – | – | – | – | –
c1ccc(CNC23CC4CC(CC(C2)c2ccccc24)O3)cc1 | < 3.70 | – | – | – | < 3.30 | – | – | inactive

From ChEMBL document CHEMBL1157696, “New oxapolycyclic cage amines with NMDA receptor antagonist and trypanocidal activities” (Bioorg Med Chem, 2010)
